In brackets after ≈: the same amount, converted by molar mass. Activity calls are given as the source filed them. No cut-off for these calls is given here.

Data set [1] in a line: Tmax in CD1 mouse at 50 mg/kg, po. The data set is classed as ADME, organism-based. On the set-up: dose 50 mg/kg, route oral. Particulars: in vivo. Summed up: (§1)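 CD1 mice (n = 3 per compound) were dosed orally at 50 mg/kg as an aqueous emulsion in 30% Labrafil. Blood was drawn at 0, 5, 15 and 30 min and 1, 2, 4, 8 and 24 h. Bioavailability and other parameters were calculated from the plasma profiles and compared against the intravenous arm.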

The target in a further data set is Cytochrome P450 2C9 (Homo sapiens, UniProt P11712). Nature of the data set: Inhibition of CYP2C9 (unknown origin). The data set is classed as ADME.
Chain of Cytochrome P450 2C9 (P11712 whole entry): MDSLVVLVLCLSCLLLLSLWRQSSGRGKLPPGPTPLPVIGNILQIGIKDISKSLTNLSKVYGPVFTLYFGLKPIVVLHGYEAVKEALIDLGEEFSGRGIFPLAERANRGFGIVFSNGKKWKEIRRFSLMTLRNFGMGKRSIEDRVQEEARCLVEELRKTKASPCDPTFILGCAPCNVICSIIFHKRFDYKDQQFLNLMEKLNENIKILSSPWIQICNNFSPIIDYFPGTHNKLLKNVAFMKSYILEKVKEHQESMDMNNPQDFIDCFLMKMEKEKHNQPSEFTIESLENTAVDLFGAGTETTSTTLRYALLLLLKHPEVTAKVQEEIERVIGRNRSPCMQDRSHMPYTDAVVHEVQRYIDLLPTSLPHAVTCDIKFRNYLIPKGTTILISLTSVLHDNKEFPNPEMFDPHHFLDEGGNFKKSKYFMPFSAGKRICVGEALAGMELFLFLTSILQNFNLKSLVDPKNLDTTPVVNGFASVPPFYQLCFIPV
In data set [2] the test system is Rattus norvegicus. Nature of the data set: Total unbound AUC (0 to infinity) in Sprague-Dawley rat at 10 mg/kg, iv. Format: ADME, organism-based. On the set-up: dose 10 mg/kg, route intravenous. Particulars: in vivo.
Data set [3] in a line: AUClast in CD1 mouse at 10 mg/kg, iv. Format: ADME, organism-based. Set-up: time 0 - last, dose 10 mg/kg, route intravenous. Particulars: plasma. Summed up:
(§2)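 CD1 mice (n = 3 per compound) given 10 mg/kg as a single tail-vein injection in a pH 7.0 solution of 10% ethanol plus PEG400 (some compounds also with 10% DMSO). Blood was sampled at 0, 5, 15 and 30 min and 1, 2, 4, 8 and 24 h. Parameters were derived from the plasma concentration–time profiles.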

Data set [4] deals with Rattus norvegicus. Put plainly: Total unbound Cmax in Sprague-Dawley rat at 50 mg/kg, po. The data set is classed as ADME, organism-based. Particulars: in vivo. Set-up: dose 50 mg/kg, route oral. Summed up:
(§3)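 Sprague–Dawley rats (n = 3) were dosed orally with an emulsion in 30% Labrafil. Blood was sampled from 0 to 24 h (0, 5, 15, 30 min; 1, 2, 4, 8, 24 h). Bioavailability was derived against the IV arm.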

The nature of data set [5]: Volume of distribution at steady state in Sprague-Dawley rat at 10 mg/kg, iv. Format: ADME, organism-based. On the set-up: dose 10 mg/kg, route intravenous. Particulars: in vivo, read-out: Vdss.
Data set [6] has as its target T1, Glucocorticoid receptor (Homo sapiens) (UniProt P04150).
T1 sequence (whole entry): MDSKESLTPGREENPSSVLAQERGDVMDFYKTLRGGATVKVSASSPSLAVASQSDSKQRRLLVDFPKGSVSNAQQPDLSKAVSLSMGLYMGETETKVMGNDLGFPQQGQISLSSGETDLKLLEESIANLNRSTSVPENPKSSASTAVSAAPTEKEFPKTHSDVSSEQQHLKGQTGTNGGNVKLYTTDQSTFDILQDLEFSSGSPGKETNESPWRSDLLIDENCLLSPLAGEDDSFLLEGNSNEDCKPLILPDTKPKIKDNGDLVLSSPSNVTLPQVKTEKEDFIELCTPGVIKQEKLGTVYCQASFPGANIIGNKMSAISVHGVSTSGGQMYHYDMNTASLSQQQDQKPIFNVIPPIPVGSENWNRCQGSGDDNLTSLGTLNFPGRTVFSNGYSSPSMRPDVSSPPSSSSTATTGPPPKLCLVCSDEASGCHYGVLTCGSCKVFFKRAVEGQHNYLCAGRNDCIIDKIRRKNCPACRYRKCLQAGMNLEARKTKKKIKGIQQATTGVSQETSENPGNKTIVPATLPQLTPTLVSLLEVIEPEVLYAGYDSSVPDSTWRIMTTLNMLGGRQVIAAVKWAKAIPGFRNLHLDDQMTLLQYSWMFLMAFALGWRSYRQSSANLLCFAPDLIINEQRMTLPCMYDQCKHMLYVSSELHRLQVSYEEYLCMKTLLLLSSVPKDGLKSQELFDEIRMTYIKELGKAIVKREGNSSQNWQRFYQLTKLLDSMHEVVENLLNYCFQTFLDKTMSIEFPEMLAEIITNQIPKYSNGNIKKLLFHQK
Put plainly: Transactivation of glucocorticoid receptor in HEK293 cells co-transfected with GRE assessed as induction of GRE-dependent gene expression at 100 ug/ml after 6 hrs by luciferase reporter gene assay. Format: cell-based. Summed up:
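HEK-293 cells stably transfected with a GRE-driven luciferase reporter were exposed to drug at 0.01–100 μg/ml for 6 h. Cells were washed with PBS and lysed, and luciferase activity was measured by luminometer.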

Data set [7] can be described thus: Metabolic stability in mouse liver microsomes assessed as compound remaining at 2 uM measured at 1 hr. Particulars: read-out: Stability. The data set is classed as ADME, Microsome. Summed up: (§4)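 Liver microsomes (human, or male monkey, dog, rat or mouse) at 0.5 mg/mL final with 2 µM compound, 5 mM MgCl2 and 5 mM PBS. The reaction was started with 1 mM NADPH and run at 37 °C. Verapamil was the positive control; water replaced NADPH in the negative control. Read-out was percent parent remaining at 1 h.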

Data set [8] has as its target T2, Cytochrome P450 3A4 (Homo sapiens, UniProt P08684). Put plainly: Inhibition of CYP3A4 (unknown origin). The data set is classed as ADME.
The nature of data set [9]: Tmax in CD1 mouse at 10 mg/kg, iv. Format: ADME, organism-based. Set-up: dose 10 mg/kg, route intravenous. Particulars: in vivo. The essentials:
as §2

Data set [10] in a line: AUClast in CD1 mouse at 50 mg/kg, po. Set-up: time 0 - last, dose 50 mg/kg, route oral. Particulars: plasma. The data set is classed as ADME, organism-based. Summed up:
as §1

For a further data set, the system named is Caco-2. Put plainly: Apparent permeability from apical to basolateral side of human Caco2 cells. Format: ADME, cell-based. Summed up:
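Caco-2 monolayer permeability measured in the apical-to-basolateral direction and reported as Papp (10−6 cm/s); the efflux ratio was also determined.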

The nature of data set [11]: Terminal half life in beagle dog at 30 mg/kg, po. The data set is classed as ADME, organism-based, Canis lupus familiaris. Set-up: dose 30 mg/kg, route oral. Particulars: in vivo, read-out: beta t1/2 (converted). The essentials: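 Beagles (n = 3) were given an oral emulsion in 30% Labrafil. Blood was collected at 0, 5, 15 and 30 min and at 1, 2, 4, 8 and 24 h. Bioavailability was derived relative to IV dosing.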

Data set [12] has as its system Rattus norvegicus. Put plainly: Oral bioavailability in Sprague-Dawley rat at 50 mg/kg. Format: ADME, organism-based. Particulars: in vivo. Summed up: as §3
Data set [13] can be described thus: Clearance in beagle dog at 10 mg/kg, iv. Format: ADME, organism-based, Canis lupus familiaris. On the set-up: dose 10 mg/kg, route intravenous. Particulars: in vivo.
For the next data set, the system named is C2C12. Put plainly: Cytotoxicity against mouse C2C12 cells assessed as cell viability at 0.01 to 100 ug/mL after 24 hrs by MTT assay. Format: cell-based. Particulars: c2c12, 24 h. The essentials:
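MTT viability run on C2C12 cells grown and treated alongside the NF-κB reporter plates, with drug at 0.01–100 µg/ml and DMSO vehicle. Viability is expressed as percent of untreated cells. A one-way repeated-measures ANOVA tested for a concentration effect.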

Data set [14] addresses Voltage-gated inwardly rectifying potassium channel KCNH2 (Homo sapiens, UniProt Q12809). Nature of the data set: Inhibition of human ERG.
A short description of data set [15]: Tmax in Sprague-Dawley rat at 50 mg/kg, po. The data set is classed as ADME, organism-based. On the set-up: dose 50 mg/kg, route oral. Particulars: in vivo. The essentials:
as §3

In data set [16] the test system is Rattus norvegicus. Put plainly: Total unbound AUC (0 to infinity) in Sprague-Dawley rat at 50 mg/kg, po. Format: ADME, organism-based. Particulars: in vivo. On the set-up: dose 50 mg/kg, route oral. Summed up: as §3
Data set [17] deals with T2, Cytochrome P450 3A4. Put plainly: Induction of CYP3A4 in human hepatocytes. Format: ADME, cell-based, Hepatocyte. Summed up:
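Cryopreserved hepatocytes from 3 human donors were cultured on collagen for 3 days, then dosed daily in fresh medium with 1, 10 or 100 μM compound, vehicle, or rifampin as positive control. CYP3A4 activity was read 24 h after the last dose using testosterone as probe substrate, analysed by LC/MS/MS. Induction is expressed as % of positive control; >40% in any donor counts as a potential inducer.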

Data set [18] can be described thus: Solubility of the compound. The data set is classed as physicochemical.
Data set [19] in a line: Metabolic stability in human liver microsomes assessed as compound remaining at 2 uM measured at 1 hr. Format: ADME, Microsome. Particulars: read-out: Stability. The essentials: as §4
The nature of data set [20]: Volume of distribution at steady state in CD1 mouse at 10 mg/kg, iv. Set-up: dose 10 mg/kg, route intravenous. Format: ADME, organism-based. Particulars: in vivo, read-out: Vdss. The essentials:
as §2

T2 sequence (P08684 whole entry): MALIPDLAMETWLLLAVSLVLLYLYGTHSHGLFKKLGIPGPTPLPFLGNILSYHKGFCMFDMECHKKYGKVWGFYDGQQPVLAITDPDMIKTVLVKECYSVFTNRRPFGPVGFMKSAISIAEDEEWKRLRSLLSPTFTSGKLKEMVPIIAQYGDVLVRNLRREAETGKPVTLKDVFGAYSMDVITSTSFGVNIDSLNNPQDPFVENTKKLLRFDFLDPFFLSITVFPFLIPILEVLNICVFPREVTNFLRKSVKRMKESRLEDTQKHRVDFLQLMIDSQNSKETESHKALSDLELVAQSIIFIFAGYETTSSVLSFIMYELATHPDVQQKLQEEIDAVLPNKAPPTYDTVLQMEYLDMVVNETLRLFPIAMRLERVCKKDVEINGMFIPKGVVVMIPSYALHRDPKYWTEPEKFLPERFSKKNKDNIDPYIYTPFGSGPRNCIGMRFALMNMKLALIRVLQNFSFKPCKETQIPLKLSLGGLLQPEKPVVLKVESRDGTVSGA
Chain of Voltage-gated inwardly rectifying potassium channel KCNH2 (Q12809 whole entry): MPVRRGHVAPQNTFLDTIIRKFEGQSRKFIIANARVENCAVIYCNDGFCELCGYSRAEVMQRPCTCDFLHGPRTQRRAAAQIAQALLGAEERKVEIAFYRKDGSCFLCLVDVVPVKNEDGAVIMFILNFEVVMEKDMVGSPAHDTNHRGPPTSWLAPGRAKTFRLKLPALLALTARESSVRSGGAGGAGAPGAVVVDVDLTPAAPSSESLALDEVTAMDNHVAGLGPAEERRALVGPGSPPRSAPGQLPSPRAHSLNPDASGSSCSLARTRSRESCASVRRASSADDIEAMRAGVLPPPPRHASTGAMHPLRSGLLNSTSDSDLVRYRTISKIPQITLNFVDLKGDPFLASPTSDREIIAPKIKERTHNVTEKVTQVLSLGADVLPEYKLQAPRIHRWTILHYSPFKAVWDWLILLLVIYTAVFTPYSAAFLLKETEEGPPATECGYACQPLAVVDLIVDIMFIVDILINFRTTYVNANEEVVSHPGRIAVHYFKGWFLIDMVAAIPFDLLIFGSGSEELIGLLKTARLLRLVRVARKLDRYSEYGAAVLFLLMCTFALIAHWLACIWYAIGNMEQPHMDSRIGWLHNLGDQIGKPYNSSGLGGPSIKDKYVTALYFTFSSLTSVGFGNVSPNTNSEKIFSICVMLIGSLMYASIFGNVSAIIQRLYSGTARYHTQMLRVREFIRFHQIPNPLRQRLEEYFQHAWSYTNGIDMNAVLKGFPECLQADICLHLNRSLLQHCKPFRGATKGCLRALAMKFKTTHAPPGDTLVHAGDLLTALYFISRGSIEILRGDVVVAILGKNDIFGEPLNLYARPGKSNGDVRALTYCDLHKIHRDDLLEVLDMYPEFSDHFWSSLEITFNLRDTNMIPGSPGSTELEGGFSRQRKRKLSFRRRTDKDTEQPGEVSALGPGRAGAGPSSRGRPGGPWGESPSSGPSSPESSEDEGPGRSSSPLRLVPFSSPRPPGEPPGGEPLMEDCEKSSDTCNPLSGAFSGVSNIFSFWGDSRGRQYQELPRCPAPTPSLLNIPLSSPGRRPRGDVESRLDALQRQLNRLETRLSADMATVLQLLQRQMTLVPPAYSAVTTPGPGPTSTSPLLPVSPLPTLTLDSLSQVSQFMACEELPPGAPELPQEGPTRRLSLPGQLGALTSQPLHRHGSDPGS

`C[C@@H]1C[C@H]2[C@@H]3CCC4=CC(=O)C=C[C@]4(C)C3=CC[C@]2(C)[C@@]1(O)C(=O)CO` [VAMOROLONE]: the Tmax was 2 h in [1], 5 min in data set [9] and 4 h in data set [15]. For the same compound, the IC50 on Cytochrome P450 2C9 is over 50 µM; on Cytochrome P450 3A4 [8], over 50 µM; in data set [14], 20 µM. The fAUC is 8339 ng·h/mL with Rattus norvegicus [2] and 19937 ng·h/mL with Rattus norvegicus [16]. The AUC(0-t) was determined as 8840 ng·h/mL in data set [3] and 32900 ng·h/mL in [10]. In addition, in the data set with Rattus norvegicus [4], the fCmax turned out to be 2543 ng/mL. Besides, the Vd was 0.77 L/kg in data set [5] and 0.757 L/kg in [20]. In addition, in data set [6], the result was inactive. In addition, the remaining at 1 h, 2 µM in [7] was determined as 88.8%; in [19], 82%. The Papp in the data set on Caco-2 stood at 11.2 ×10⁻⁶ cm/s. The half-life in data set [11] was 2.25 h. The F in the data set with Rattus norvegicus [12] is 47.8%. Further, the clearance in data set [13] was 24.7 mL/min/kg. The Activity entry in the data set on C2C12 is listed as “Non-toxic”; at Cytochrome P450 3A4 [17], 24%. The compound further yielded a solubility in [18] of 187 µM (≈ 66.7 µg/mL).

These data come from ChEMBL document CHEMBL2346557 (Bioorg Med Chem, 2013).
